# Source: PubChem BioAssay (The Scripps Research Institute Molecular Screening Center)
# A selection: hits, their analogues and other compounds. The true share with any hit is near 3.2%.
# TRPML3 agonist: human mucolipin-3 channel agonism | Q8TDD5 | hit rate 0.29% among 220,000 | HEK293 TRPML3-YFP, Fluo-8 calcium fluorescence; 100% = the carbachol control signal | activation, % at 3 µM | AID 1448;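 active = activation above its plate's cutoff, the mean activation of the plate's test wells plus 3 SD, cut at about 12% in these data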;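 note: 0% = DMSO only wells and 100% = carbachol wells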
#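 Test system: HEK293 cells stably carrying human TRPML3-YFP; Doses: single dose, 3 µM final nominal compound, 0.3% DMSO final; Schedule: dye loading 1 h 37 °C then 30 min ambient, 125 s read; Technique: Fluo-8 calcium fluorescence; Benchmarks: high control carbachol 87 µM, low control DMSO.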
# zfTRPN1 agonist: zebrafish TRPN1 (NompC) channel agonism. AID 1424. HEK293 zebrafish TRPN1-YFP, Fluo-8 calcium fluorescence; 100% = response to 87 µM carbachol. activation, % at 3 µM. hit rate 0.18% among 220,000;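 active = activation above its plate's cutoff, the mean activation of test wells on that plate plus 3 SD, cut at about 19% in these data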;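 note: 0% = DMSO alone and 100% = 87 µM carbachol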
#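 System: zebrafish TRPN1-YFP in HEK293 cells / Dosing: 3 µM single point / Timing: dye loading 1 h at 37 °C, then 30 min room temperature / Signal: Fluo-8 calcium fluorescence, excitation 470-495 nm, emission 515-575 nm / Read-out basis: percent activation from peak over basal fluorescence ratio, control-normalized / Control set: high carbachol 87 µM, low DMSO alone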
# CHO parental Ca: signal in parental CHO cells, OX1R antagonist counter-screen; parental CHO-K1, ATP-induced calcium, Fluo-8 fluorescence; inhibition, % at 5.6 µM; hit rate 0.63% among 330,000; AID 463079;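 active = inhibition above that plate's mean sample inhibition plus 3 SD, cut at about 26% in these data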;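 note: 0% = ATP-challenged DMSO wells and 100% = DMSO wells without ATP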
#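 Measured by: calcium-sensitive Fluo-8 fluorescence / Test system: CHO parental line / Controls: ATP-challenged DMSO wells low, unchallenged DMSO wells high / Measure: % inhibition / Compound: single nominal dose of 5.6 µM per compound / Replicates: single well per compound, no replicates / Reagent: ATP as calcium-mobilizing challenge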
# GPR7 antagonist: human neuropeptides B/W receptor 1 antagonism. P48145. GPR7-expressing cells, fluorescence antagonist assay. inhibition, % at 4.4 µM. hit rate 1.1% among 290,000. AID 1861; in the data active = inhibition above about 16%, passing the limit was not always enough;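 note: cells stimulated with the agonist NPW; 0% = agonist with vehicle and 100% = vehicle without agonist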
# Target sequence (P48145 whole entry, looked up): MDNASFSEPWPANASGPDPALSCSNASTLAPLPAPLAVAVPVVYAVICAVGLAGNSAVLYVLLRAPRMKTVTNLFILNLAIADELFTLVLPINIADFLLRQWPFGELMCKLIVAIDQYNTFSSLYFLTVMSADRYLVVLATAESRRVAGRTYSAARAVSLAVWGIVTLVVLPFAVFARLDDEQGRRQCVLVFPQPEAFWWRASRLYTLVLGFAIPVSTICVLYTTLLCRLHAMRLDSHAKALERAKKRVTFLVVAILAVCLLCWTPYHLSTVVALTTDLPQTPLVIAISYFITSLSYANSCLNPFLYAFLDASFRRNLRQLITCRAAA
# OX1R antag-1: blocks the human orexin 1 receptor; O43613; CHO/OX1R cells, Fluo-8 calcium fluorescence, orexin A; inhibition, % at 5 µM; hit rate 0.43% among 330,000;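 active = inhibition above its plate's threshold, mean inhibition of all tested compounds on the plate plus 3 SD, cut at about 37% in these data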;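 note: 0% = orexin A challenge wells and 100% = SB-334867-A antagonist wells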
# OX1R antag-2: antagonists of human orexin 1 receptor (OX1R); inhibition, % at 6.6 µM; OX1R-expressing cells, FRET antagonist read-out; hit rate 1.8% among 330,000; O43613; in the data active = inhibition mostly above about 38%, no sharp cut-off; inactive = mostly below about 40%;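 note: 0% = agonist challenge alone and 100% = reference antagonist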
# The depositor's hits bear a star; x = no result given.
SMILES,TRPML3 agonist,zfTRPN1 agonist,CHO parental Ca,GPR7 antagonist,OX1R antag-1,OX1R antag-2
COc1cccc(C(=O)Nc2ccc3c(c2)CCCN3C(=O)c2cccs2)c1OC,x,x,-20,-13,-22,30
Cc1cc(OCC(=O)NNC(=O)c2cccnc2)cc(C)c1Cl,x,x,x,-5,x,x
CCCc1nn2c(=O)cc(CSCC(=O)Nc3ccc(C)cc3)nc2s1,x,x,-11,-5,-14,6
O=C(O)c1cccc2c1C(=O)c1ccc(Cl)cc1S2(=O)=O,x,x,-6,x,0,39*
Cc1ccc(S(=O)(=O)N(C)C)cc1NC(=O)COC(=O)/C(=C/c1ccc(F)cc1)c1cccs1,0,2,-23,1,-24,14
Cc1ccc(NC(=O)CCC(=O)c2cc(C)sc2C)nc1,x,x,-20,x,-30,27
CC1CC(C)CN(C(=O)C2CCN(S(=O)(=O)c3ccc4c(c3)CC(C)N4C(=O)C3CC3)CC2)C1 (centres undefined),x,x,-25,0,-36,15
CCCn1c(=N)c(C(=O)NC2CCCC2)cc2c(=O)n3cccc(C)c3nc21,0,1,-19,-1,-20,81*
Cc1cc(C)n2nc(SCC(=O)NC3CCCC(C)C3C)nc2n1 (centres undefined),x,x,-2,-3,-11,14
O=C(c1cc(COc2ccc3ncccc3c2)on1)N1CCCC1,x,x,20,6,2,29
COc1cc(/C=C2/SC(N)=NC2=O)ccc1Oc1ccc([N+](=O)[O-])cc1[N+](=O)[O-],1,0,-8,5,1,5
COC(=O)C(NC(=O)c1ccc(Cl)cc1)(Nc1nc(C)cs1)C(F)(F)F (centres undefined),1,0,-10,-1,-8,1
COC(=O)c1sc(NC(=O)c2ccc(Cn3cc(Cl)cn3)o2)c(C#N)c1C,2,9,-21,9,-9,72*
COc1cccc(-c2nc(CS(=O)(=O)CC(=O)Nc3ccccc3C)c(C)o2)c1,x,x,-23,5,-10,17
S=C(NCc1ccc2c(c1)OCO2)Nc1ccc2nsnc2c1,5,7,32,8,53*,40
NC(=O)C(CC(=O)O)NC(=O)[C@@H]1CCOc2c(I)cc([N+](=O)[O-])cc2C(=O)N[C@@H](CCC(=O)O)C(=O)N[C@@H](CO)C(=O)N1 (some centres undefined),1,1,-4,-6,2,70*
CCN(C(=O)c1ccc(C(C)(C)C)cc1)c1nnc(Cn2nnc3ccccc32)s1,0,4,66*,8,69*,64
C=C1C(=O)C=C2CN(C(=O)c3ccccc3)[C@@](Cc3ccc(F)cc3)(C(=O)OC)[C@@H]12,5,37*,32,85*,75*,14
CNc1nc(N/N=C/c2cc3c(cc2[N+](=O)[O-])OCO3)nc(Nc2ccccc2)n1,-1,-1,-24,-12,-13,44*
COc1ccc(-c2noc(CCC(=O)NCCCN3CCC(Cc4ccccc4)CC3)n2)cc1,3,7,18,29*,-14,15
Cc1cc(C)nc(SCC(=O)c2cc3ccccc3oc2=O)n1,1,0,-17,-5,-24,19
O=C(NCc1cccnc1)/C(=C\c1ccc(-c2cccc(Cl)c2)o1)S(=O)(=O)c1ccccc1,0,1,-12,20*,-15,16
O=C(OCC#CCSc1nnc(-c2ccccc2)o1)c1cccs1,0,-1,-4,3,-16,17
COC(=O)C1CCCCN1C(=O)c1cc(COc2cccc3cccnc23)on1 (centres undefined),x,x,-3,-11,-10,15
CCNc1ccc(C(=O)Nc2ccc3nc(C)sc3c2)cc1[N+](=O)[O-],0,1,-29,-4,-25,60*
CC(C)c1ccc(NC(=S)N2CCCC(c3ccc(F)cc3)=N2)cc1,0,0,-17,0,-15,13
Cc1cc(NC(=O)COC(=O)C2CC2)ccc1Br,x,x,-7,x,-11,3
Cc1cc(C(=O)CSc2nc3ccccc3[nH]2)c(C)n1CC1CCCO1 (centres undefined),5,12,85*,27*,59*,54*
Cc1ccccc1CN(C)C(=O)COC(=O)c1ccc2[nH]c(C)c(C)c2c1,x,x,-16,x,31,53*
